Substrate in data set [1]: NCc1ccc(F)cc1
Put plainly: (§1) Binding affinity to human SSAO. In short, it runs like this:
(§2)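 Recombinant human VAP-1 (0.1 µg protein/assay), Amplex Red/HRP H2O2 fluorimetry in 0.2 mol/L phosphate pH 7.4, 37 °C, 50 min; semicarbazide-insensitive H2O2 subtracted. Km and Vmax from nonlinear Michaelis-Menten fit across substrate concentrations; means of four independent measurements.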

Substrate in data set [2]: NCc1ccccc1
Described as §1. In short, it runs like this: as §2

Substrate in data set [3]: NCc1cccc(CNC(=O)c2ccccc2)c1
The description is as §1. In short, it runs like this:
as §2

Substrate in data set [4]: C=CCOC(=O)NCc1cccc(CN)c1
The data set is described as §1. In short, it runs like this:
as §2

Substrate in data set [5]: NCCc1ccc(F)cc1
The description is as §1. In short, it runs like this:
as §2

Substrate in data set [6]: NCc1cccc(CNC(=O)CI)c1
Described as §1. In short, it runs like this:
as §2

Substrate in data set [7]: NCCCc1ccccc1
Described as §1. In short, it runs like this: as §2

Substrate in data set [8]: NCCCCc1ccccc1
Described as §1. The method, boiled down:
as §2

Substrate in data set [9]: Cc1ccc(CN)cc1F
Described as §1. The method, boiled down: as §2

Substrate in data set [10]: NCCc1ccccc1
Described as §1. In short, it runs like this:
as §2

Substrate in data set [11]: NCc1ccc(F)cc1
Put plainly: (§3) Binding affinity to mouse SSAO. The method, boiled down:
(§4)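 Mouse adipose membranes (1 µg protein/assay) assayed by Amplex Red/HRP H2O2 fluorimetry, 0.2 mol/L phosphate pH 7.4, 37 °C, 50 min, semicarbazide-insensitive signal subtracted. Km and Vmax by nonlinear Michaelis-Menten fitting; means of four independent measurements.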

Substrate in data set [12]: NCc1ccccc1
The description is as §3. The method, boiled down: as §4

Substrate in data set [13]: NCc1cccc(CNC(=O)c2ccccc2)c1
Described as §3. The method, boiled down:
as §4

Substrate in data set [14]: C=CCOC(=O)NCc1cccc(CN)c1
Described as §3. In short, it runs like this:
as §4

Substrate in data set [15]: NCCc1ccc(F)cc1
The description is as §3. In short, it runs like this: as §4

Substrate in data set [16]: NCc1cccc(CNC(=O)CI)c1
Described as §3. In short, it runs like this:
as §4

Substrate in data set [17]: NCCCc1ccccc1
Described as §3. In short, it runs like this: as §4

Substrate in data set [18]: NCCCCc1ccccc1
The data set is described as §3. The method, boiled down: as §4

Substrate in data set [19]: Cc1ccc(CN)cc1F
The data set is described as §3. In short, it runs like this:
as §4

Substrate in data set [20]: NCCc1ccccc1
Described as §3. The method, boiled down:
as §4

B1: Amine oxidase [copper-containing] 3 (Homo sapiens), Q16853 (protein)
chain: MNQKTILVLLILAVITIFALVCVLLVGRGGDGGEPSQLPHCPSVSPSAQPWTHPGQSQLFADLSREELTAVMRFLTQRLGPGLVDAAQARPSDNCVFSVELQLPPKAAALAHLDRGSPPPAREALAIVFFGRQPQPNVSELVVGPLPHPSYMRDVTVERHGGPLPYHRRPVLFQEYLDIDQMIFNRELPQASGLLHHCCFYKHRGRNLVTMTTAPRGLQSGDRATWFGLYYNISGAGFFLHHVGLELLVNHKALDPARWTIQKVFYQGRYYDSLAQLEAQFEAGLVNVVLIPDNGTGGSWSLKSPVPPGPAPPLQFYPQGPRFSVQGSRVASSLWTFSFGLGAFSGPRIFDVRFQGERLVYEISLQEALAIYGGNSPAAMTTRYVDGGFGMGKYTTPLTRGVDCPYLATYVDWHFLLESQAPKTIRDAFCVFEQNQGLPLRRHHSDLYSHYFGGLAETVLVVRSMSTLLNYDYVWDTVFHPSGAIEIRFYATGYISSAFLFGATGKYGNQVSEHTLGTVHTHSAHFKVDLDVAGLENWVWAEDMVFVPMAVPWSPEHQLQRLQVTRKLLEMEEQAAFLVGSATPRYLYLASNHSNKWGHPRGYRIQMLSFAGEPLPQNSSMARGFSWERYQLAVTQRKEEEPSSSSVFNQNDPWAPTVDFSDFINNETIAGKDLVAWVTAGFLHIPHAEDIPNTVTVGNGVGFFLRPYNFFDEDPSFYSADSIYFRGDQDAGACEVNPLACLPQAAACAPDLPAFSHGGFSHN
Take B1: the Km in [1] is 205 µM; in [2] it was 224 µM; in data set [3] it was 630 µM; in [4] it was 569 µM; in [5], 1900 µM; in data set [6] it was 525 µM. In addition, the Km is 1670 µM in data set [7], 280 µM in data set [8], 405 µM in [9] and 3720 µM in [10].

B2: Amine oxidase [copper-containing] 3 (Mus musculus), O70423 (protein)
chain: MTQKTTLVLLALAVITIFALVCVLLAGRSGDGGGLSQPLHCPSVLPSVQPRTHPSQSQPFADLSPEELTAVMSFLTKHLGPGLVDAAQARPSDNCVFSVELQLPAKAAALAHLDRGGPPPVREALAIIFFGGQPKPNVSELVVGPLPHPSYMRDVTVERHGGPLPYYRRPVLDREYQDIEEMIFHRELPQASGLLHHCCFYKHQGQNLLTMTTAPRGLQSGDRATWFGLYYNLSGAGFYPHPIGLELLIDHKALDPALWTIQKVFYQGRYYESLTQLEDQFEAGLVNVVLVPNNGTGGSWSLKSSVPPGPAPPLQFHPQGPRFSVQGSQVSSSLWAFSFGLGAFSGPRIFDIRFQGERVAYEISVQEAIALYGGNSPASMSTCYVDGSFGIGKYSTPLIRGVDCPYLATYVDWHFLLESQAPKTLRDAFCVFEQNQGLPLRRHHSDFYSHYFGGVVGTVLVVRSVSTLLNYDYIWDMVFHPNGAIEVKFHATGYISSAFFFGAGEKFGNRVGAHTLGTVHTHSAHFKVDLDVAGLKNWAWAEDMAFVPTIVPWQPEYQMQRLQVTRKLLETEEEAAFPLGGATPRYLYLASNHSNKWGHRRGYRIQILSFAGKPLPQESPIEKAFTWGRYHLAVTQRKEEEPSSSSIFNQNDPWTPTVNFTDFISNETIAGEDLVAWVTAGFLHIPHAEDIPNTVTAGNSVGFFLRPYNFFDEDPSFHSADSIYFREGQDATACEVNPLACLSQTATCAPEIPAFSHGGFAYRDN
In the case of B2, the Km in data set [11] came out at 15.7 µM; in data set [12] it was 15.4 µM; in data set [13], 12.8 µM; in data set [14], 11.5 µM; in data set [15], 88.8 µM; in data set [16], 29.8 µM. The Km was 27 µM in [17], 11.3 µM in data set [18], 14.8 µM in [19] and 34.8 µM in [20].

For the origin of these results see ChEMBL document CHEMBL1137383, “New efficient substrates for semicarbazide-sensitive amine oxidase/VAP-1 enzyme: analysis by SARs and computational docking” (J Med Chem, 2006).
